Where two headings read alike, the source gives them in different places.
Legend:
PLD = settings: cited from earlier work
[1] = in vivo ref Monovich, Mugrage et al. 2007; cited from earlier work
recombinant PLD2 [2] = biological target: T1, recombinant PLD2 (Homo sapiens, UniProt O14939); experiment: Enzyme inhibition kinetics with purified recombinant PLD2; assay type: biochemical; settings: 300 nM inhibitor; for Effect on Km / Effect on Vmax / Type of inhibition (Lineweaver Burk plot): increasing PC
Outline: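 Purified full-length PLD2 was expressed in Sf21 insect cells with a baculovirus system and enriched on TALON matrix. Two assay formats were used. In one, increasing enzyme amounts, untreated or with 300 nM inhibitor, were run with fixed PC at 3.5 mM. In the other, fixed enzyme, ± 300 nM inhibitor, was run with increasing PC. [3H]-phosphatidylbutanol co-migrating with PBut standards was measured by scintillation counting. Data were plotted as Michaelis-Menten and Lineweaver-Burk plots.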

PLD2 mutants [3] = experiment: Lipase activity of PLD2 mutants overexpressed in COS7 cells; assay type: biochemical
Outline: (§1)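 COS-7 cells in DMEM/10% FBS were transfected at 60% confluence with 1–6 μg plasmid (PLD2 mutants) using Lipofectamine/Plus, with 3 h exposure and 48 h expression. Lysates were treated with 300 nM test compound for 25 min. The lipase assay ran 20 min at 30 °C with shaking and was stopped with ice-cold chloroform/methanol (1:2). Lipids were separated by TLC, and [3H]-phosphatidylbutanol was quantified by scintillation counting.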

PLD2 mutants [4] = biological target: PLD2 mutants (Homo sapiens, UniProt O14939, S757A); experiment: as above; assay type: biochemical; settings: 300 nM
Outline: as §1

recombinant PLD2 [5] = biological target: T1, recombinant PLD2; experiment: Lipase assay of recombinant PLD2 with increasing concentrations of PIP2; assay type: biochemical; settings: 300 nM inhibitor, fixed PC8
Outline: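 Baculovirus-expressed, TALON-enriched full-length PLD2 was left untreated or treated with 300 nM inhibitor. It was then run in the lipase assay with increasing PIP2 concentrations and a fixed concentration of PC8 substrate. Activity was read as radiolabelled phosphatidylbutanol, co-migrating with PBut standards, by scintillation counting.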

PLD1 [6] = biological target: T2, PLD1 (Homo sapiens, UniProt Q13393); settings: inhibiting PLD1 in the tumor microenvironment ref Chen, Hongu et al. 2012; cited from earlier work
T2 sequence (Q13393 1-1074): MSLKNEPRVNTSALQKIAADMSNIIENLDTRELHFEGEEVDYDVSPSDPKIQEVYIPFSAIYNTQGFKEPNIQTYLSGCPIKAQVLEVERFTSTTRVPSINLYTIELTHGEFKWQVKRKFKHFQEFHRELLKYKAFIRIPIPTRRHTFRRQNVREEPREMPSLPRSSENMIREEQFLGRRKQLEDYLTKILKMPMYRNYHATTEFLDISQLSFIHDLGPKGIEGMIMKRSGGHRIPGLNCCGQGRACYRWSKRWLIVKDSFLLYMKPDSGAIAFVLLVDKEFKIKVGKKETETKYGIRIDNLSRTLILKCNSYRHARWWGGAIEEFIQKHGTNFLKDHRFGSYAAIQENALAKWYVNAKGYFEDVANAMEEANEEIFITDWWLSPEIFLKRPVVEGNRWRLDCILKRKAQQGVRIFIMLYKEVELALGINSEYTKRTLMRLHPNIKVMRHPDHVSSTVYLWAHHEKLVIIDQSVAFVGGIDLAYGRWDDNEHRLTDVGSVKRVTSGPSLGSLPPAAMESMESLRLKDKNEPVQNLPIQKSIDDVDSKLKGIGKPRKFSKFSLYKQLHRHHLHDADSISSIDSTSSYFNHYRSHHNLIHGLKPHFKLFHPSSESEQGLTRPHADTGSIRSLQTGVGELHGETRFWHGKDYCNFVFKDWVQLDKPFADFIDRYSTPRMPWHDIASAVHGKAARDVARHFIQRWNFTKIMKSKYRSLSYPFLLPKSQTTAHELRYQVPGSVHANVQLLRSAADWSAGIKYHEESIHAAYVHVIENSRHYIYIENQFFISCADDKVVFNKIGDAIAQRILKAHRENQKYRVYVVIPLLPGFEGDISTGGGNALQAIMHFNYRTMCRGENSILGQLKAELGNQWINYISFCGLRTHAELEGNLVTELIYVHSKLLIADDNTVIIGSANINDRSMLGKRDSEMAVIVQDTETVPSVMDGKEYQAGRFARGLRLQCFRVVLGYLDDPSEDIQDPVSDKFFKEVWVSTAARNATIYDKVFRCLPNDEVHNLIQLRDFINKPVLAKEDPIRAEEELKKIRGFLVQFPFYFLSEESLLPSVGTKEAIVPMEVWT

PLD1 [7] = biological target: T2, PLD1; experiment: Phospholipase; assay type: biochemical
[8] = system: breast cancer cells (MDA-MB-231); experiment: Cell invasion assay; assay type: cell-based; settings: 300 nM, 700 nM; not in cells overexpressing resistant PLD2 mutants
Outline: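 PLD2 mutant constructs were overexpressed by transfection. After transfection, cells were harvested and treated with the test compound at 300 or 700 nM for 20 min. Invasion was then run in Matrigel inserts.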

PLD2 = settings: xenograft mice models ref Henkels, Boivin et al. 2013; cited from earlier work
[9] = ref Lewis JA et al, Bioorg Med Chem Lett, 2009

T1 sequence (O14939 whole entry, species assumed): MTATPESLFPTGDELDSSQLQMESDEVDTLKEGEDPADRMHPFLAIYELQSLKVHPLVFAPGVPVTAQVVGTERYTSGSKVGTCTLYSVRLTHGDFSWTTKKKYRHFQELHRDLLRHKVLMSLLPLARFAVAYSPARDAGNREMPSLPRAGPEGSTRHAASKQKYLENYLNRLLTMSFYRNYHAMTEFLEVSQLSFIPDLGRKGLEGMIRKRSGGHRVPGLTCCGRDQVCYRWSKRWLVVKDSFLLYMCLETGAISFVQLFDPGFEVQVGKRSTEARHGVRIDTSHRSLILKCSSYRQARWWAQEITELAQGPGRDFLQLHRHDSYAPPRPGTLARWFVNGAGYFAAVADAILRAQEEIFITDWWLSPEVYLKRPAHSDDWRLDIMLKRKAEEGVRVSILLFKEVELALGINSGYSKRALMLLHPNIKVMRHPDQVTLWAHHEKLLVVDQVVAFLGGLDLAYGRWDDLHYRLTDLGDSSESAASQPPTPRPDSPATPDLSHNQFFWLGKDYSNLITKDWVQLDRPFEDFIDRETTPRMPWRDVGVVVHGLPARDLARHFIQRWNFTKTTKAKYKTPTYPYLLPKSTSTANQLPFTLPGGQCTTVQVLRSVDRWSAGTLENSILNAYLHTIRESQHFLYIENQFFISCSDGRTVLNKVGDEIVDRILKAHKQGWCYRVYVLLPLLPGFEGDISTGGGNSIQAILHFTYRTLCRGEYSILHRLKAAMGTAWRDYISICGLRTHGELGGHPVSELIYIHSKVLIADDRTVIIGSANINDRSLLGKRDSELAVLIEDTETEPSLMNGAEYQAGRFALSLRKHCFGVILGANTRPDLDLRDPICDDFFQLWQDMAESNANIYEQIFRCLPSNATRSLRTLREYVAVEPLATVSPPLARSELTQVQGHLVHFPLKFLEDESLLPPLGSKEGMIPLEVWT
Chain of PLD2 mutants (Homo sapiens, UniProt O14939, S757A) (O14939 whole entry S757A): as the sequence (O14939 whole entry, species assumed) above, with S757A counted along it

O=C(NCCN1CCC(n2c(=O)[nH]c3ccccc32)CC1)c1cc2cc(F)ccc2[nH]1 [FIPI, N-[2-[4-(2,3-dihydro-2-oxo-1H-benzimidazol-1-yl)-1-piperidinyl]ethyl]-5-fluoro-1H-indole-2-carboxamide]
Isoform specificity (PLD; ref Su W et al, Mol Pharmacol, 2009): Dual (PLD1 and PLD2) inhibitor | bioavailability [1]: 18% | half-life in vivo [1]: 5.5 h | Competition by increasing enzyme or substrate (recombinant PLD2 [2]): not totally competed off | Effect on Km (recombinant PLD2 [2]): increase the Km | Effect on Vmax (recombinant PLD2 [2]): decreasing the Vmax | Type of inhibition (Lineweaver Burk plot) (recombinant PLD2 [2]): mixed-type inhibition | Inhibition of lipase activity of the battery of PLD2 mutants (PLD2 mutants [3]; 300 nM): inhibited most of the mutants | Inhibition of PLD2-S757A lipase activity (PLD2 mutants [4]): resistant | PLD2 inhibition with increasing concentrations of PIP2 (recombinant PLD2 [5]): FIPI inhibited the enzyme | Metastasis and angiogenesis (PLD1 [6]): dampens metastasis and angiogenesis | IC50 (PLD1 [7]): 30 nM

CC(CN1CCC(n2c(=O)[nH]c3cc(Cl)ccc32)CC1)NC(=O)c1ccc2ccccc2c1 (stereo not shown) [NBOD, N-[2-[4-(5-chloro-2,3-dihydro-2-oxo-1H-benzimidazol-1-yl)-1-piperidinyl]-1-methylethyl]-2-naphthalenecarboxamide]
Isoform specificity (PLD; [9]): PLD1 inhibitor

O=C(NCCN1CCC2(CC1)C(=O)NCN2c1cccc(F)c1)c1ccc2ccccc2c1 [NFOT, N-[2-[1-(3-Fluorophenyl)-4-oxo-1,3,-8-triazaspiro[4,5]dec-8-yl]ethyl]-2-naphthalenecarboxamide]
Isoform specificity (PLD; ref Lavieri RR et al, J Med Chem, 2010): PLD2 inhibitor | Effect on Km (recombinant PLD2 [2]): increase the Km | Effect on Vmax (recombinant PLD2 [2]): decreasing the Vmax | Type of inhibition (Lineweaver Burk plot) (recombinant PLD2 [2]): mixed-type inhibition | Inhibition of PLD2-H158Q, Y165F, L173A, R210/212A, F244N/L245/L246A, S648A and S757A lipase activity (PLD2 mutants [3]; 300 nM): demonstrated resistance | Inhibition of PLD2-R210A/R212A, F244N/L245/L246A, S648A and S757A lipase activity (PLD2 mutants [3]; range of inhibitor concentrations, Figure 5): partially resistant to inhibition | PLD2 inhibition with increasing concentrations of PIP2 (recombinant PLD2 [5]): enzyme activity was regained back | Cell invasion of cancer cells [8]: prevents cell invasion

O=C(NCCN1CCC2(CC1)C(=O)NCN2c1ccccc1)c1ccc2ccccc2c1 [NOPT, N-[2-(4-oxo-1-phenyl-1,3,8-triazaspiro[4,5]dec-8-yl)ethyl]-2-naphthalenecarboxamide]
Isoform specificity (PLD; [9]): PLD2 inhibitor | Tumor metastasis and cell invasion (PLD2): inhibited tumor metastasis and cell invasion

C[C@@H](CN1CCC(n2c(=O)[nH]c3cc(Br)ccc32)CC1)NC(=O)[C@@H]1C[C@H]1c1ccccc1 [RBPC, (1R,2R)-N-([S]-1-{4-[5-bromo-2-oxo-2,3-dihydro-1H-benzo(d)imidazol-1-yl]piperidin-1-yl}propan-2-yl)-2-phenylcyclopropanecarboxamide]
Isoform specificity (PLD; [9]): PLD1 inhibitor | Inhibition of PLD activity in PLD1 overexpressed samples (PLD1 [7]; Figure 1): did not efficiently inhibit PLD activity
